# What was measured:
# PC-3 = experiment: NCI 60 cell line screen, Sulforhodamine B Assay; assay type: cell-based; details: Homo sapiens, PC-3, 48 h
# Outline: (§1)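 Run through the NCI-60 screening service: human cancer cell lines exposed to test compound for 48 h. Growth read as cellular protein content by sulforhodamine B staining, and GI50 derived from this.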
# Jurkat and H522 cells [1] = experiment: F26BP measurement in cells; assay type: cell-based, human; details: three hours exposure
# Outline: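 Cells plated at 1×10^5/well, 24 h in RPMI or DMEM (5% CO2, 37°C), then exposed to test compound for 3 h. Cells triturated, washed twice in PBS, dissolved in […] NaOH. F26BP measured by coupled enzyme reaction and normalized to BCA protein. Triplicate or quadruplicate; unpaired two-tailed t-test.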
# phosphoglucoseisomerase = phosphoglucoseisomerase (Homo sapiens, UniProt P06744); experiment: Activity of purified phosphoglucoseisomerase; assay type: biochemical; details: up to 100 μM; data not shown
# LOX IMVI = experiment: NCI 60 cell line screen, Sulforhodamine B Assay; assay type: cell-based; details: Homo sapiens, 48 h
# Outline: as §1
# OVCAR-5 = experiment: NCI 60 cell line screen, Sulforhodamine B Assay; assay type: cell-based; details: Homo sapiens, OVCAR-5, 48 h
# Outline: as §1
# NCI-H460 = experiment: NCI 60 cell line screen, Sulforhodamine B Assay; assay type: cell-based; details: Homo sapiens, NCI-H460, 48 h
# Outline: as §1
# HOP-92 = experiment: NCI 60 cell line screen, Sulforhodamine B Assay; assay type: cell-based; details: Homo sapiens, HOP-92, 48 h
# Outline: as §1
# purified PFK-1 = experiment: Activity of purified PFK-1; assay type: biochemical; details: up to 100 μM; data not shown
# UO-31 = experiment: NCI 60 cell line screen, Sulforhodamine B Assay; assay type: cell-based; details: Homo sapiens, UO-31, 48 h
# Outline: (§2)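 Run through the National Cancer Institute 60 cell line screening service on its panel of 59 human cancer lines in vitro. Cytostatic/toxic effect was read as cellular protein content (sulforhodamine B) over 48 h.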
# Solubility = assay type: physicochemical
# HOP-62 = experiment: NCI 60 cell line screen, Sulforhodamine B Assay; assay type: cell-based; details: Homo sapiens, HOP-62, 48 h
# Outline: as §1
# [2] = system: BxPC-3 pancreatic cancer cells; experiment: BxPC-3 xenograft tumor growth; assay type: in vivo, Balb/C athymic mice; details: 25 mg/kg i.p. every 3 days × 4; similarly to gemcitabine
# MCF7 = experiment: NCI 60 cell line screen, Sulforhodamine B Assay; assay type: cell-based; details: Homo sapiens, MCF7, 48 h
# Outline: as §1
# SK-MEL-2 = experiment: NCI 60 cell line screen, Sulforhodamine B Assay; assay type: cell-based; details: Homo sapiens, SK-MEL-2, 48 h
# Outline: as §1
# SNB-15 = experiment: NCI 60 cell line screen, Sulforhodamine B Assay; assay type: cell-based; details: Homo sapiens, 48 h
# Outline: as §2
# MDA-MB-231/ATCC = experiment: NCI 60 cell line screen, Sulforhodamine B Assay; assay type: cell-based; details: Homo sapiens, MDA-MB-231, 48 h
# Outline: as §1
# HCT-15 = experiment: NCI 60 cell line screen, Sulforhodamine B Assay; assay type: cell-based; details: Homo sapiens, HCT-15, 48 h
# Outline: as §1
# M14 = experiment: NCI 60 cell line screen, Sulforhodamine B Assay; assay type: cell-based; details: Homo sapiens, M14, 48 h
# Outline: as §1
# A498 = experiment: NCI 60 cell line screen, Sulforhodamine B Assay; assay type: cell-based; details: Homo sapiens, A498, 48 h
# Outline: as §1
# MDA-MB-468 = experiment: NCI 60 cell line screen, Sulforhodamine B Assay; assay type: cell-based; details: Homo sapiens, MDA-MB-468, 48 h
# Outline: as §1
# NCI-H23 = experiment: NCI 60 cell line screen, Sulforhodamine B Assay; assay type: cell-based; details: Homo sapiens, NCI-H23, 48 h
# Outline: as §1
# MALME-3M = experiment: NCI 60 cell line screen, Sulforhodamine B Assay; assay type: cell-based; details: Homo sapiens, 48 h
# Outline: as §1
# CCRF-CEM = experiment: NCI 60 cell line screen, Sulforhodamine B Assay; assay type: cell-based; details: Homo sapiens, 48 h
# Outline: as §1
# BT-549 = experiment: NCI 60 cell line screen, Sulforhodamine B Assay; assay type: cell-based; details: Homo sapiens, BT-549, 48 h
# Outline: as §1
# [3] = Tolerability of intraperitoneal PFK15; details: 25 mg/kg i.p. every three days
# MOLT-4 = experiment: NCI 60 cell line screen, Sulforhodamine B Assay; assay type: cell-based; details: Homo sapiens, MOLT-4, 48 h
# Outline: as §1
# SR = experiment: NCI 60 cell line screen, Sulforhodamine B Assay; assay type: cell-based; details: Homo sapiens, 48 h
# Outline: as §2
# [4] = Pharmacokinetic profile after IV administration; assay type: in vivo, female C57Bl/6 mice; details: plasma
# Outline: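 Test compound was given IV to female C57Bl/6 mice, with 8 time points and 3 animals per time point. Plasma was extracted with acetonitrile and analysed by LC-MS/MS on a polar reverse-phase column with a 0.5% formic acid acetonitrile/water mobile phase. Tmax, Cmax, volume of distribution, half-life, clearance, AUCs and MRT were calculated from the concentration–time data.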
# SK-OV-3 = experiment: NCI 60 cell line screen, Sulforhodamine B Assay; assay type: cell-based; details: Homo sapiens, SK-OV-3, 48 h
# Outline: as §2
# [5] = system: Jurkat T cell leukemia cells; experiment: Cell viability, trypan blue exclusion; assay type: cell-based; details: Homo sapiens, 48 h, read-out: IC50 cytotoxic effects (viability)
# HS 578T = experiment: NCI 60 cell line screen, Sulforhodamine B Assay; assay type: cell-based; details: Homo sapiens, 48 h
# Outline: as §1
# OVCAR-3 = experiment: NCI 60 cell line screen, Sulforhodamine B Assay; assay type: cell-based; details: Homo sapiens, OVCAR-3, 48 h
# Outline: as §1
# KM12 = experiment: NCI 60 cell line screen, Sulforhodamine B Assay; assay type: cell-based; details: Homo sapiens, KM12, 48 h
# Outline: as §1
# SW-620 = experiment: NCI 60 cell line screen, Sulforhodamine B Assay; assay type: cell-based; details: Homo sapiens, SW-620, 48 h
# Outline: as §2
# Jurkat and H522 cells [6] = experiment: Intracellular ATP bioluminescence assay; assay type: cell-based, human
# Outline: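 After plating at 1×10^5 cells/well (24 h, 37°C, 5% CO2) and 3 h test compound exposure, adherent cells were washed with cold PBS, lysed in passive lysis buffer and scraped. One freeze (−80°C)/thaw (37°C) cycle, cleared at 4°C. ATP read by firefly luciferase/D-luciferin luminescence at 560 nm against an ATP standard curve, as nmol/mg BCA protein.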
# [7] = female, C57Bl/6, mouse, iv, 5 mg/kg
compound,measurement,setting,value
"O=C(C=Cc1ccc2ccccc2n1)c1ccncc1 [PFK15, 1-(4-pyridinyl)-3-(2-quinolinyl)-2-propen-1-one]",GI50,PC-3,3.16 µM
same,effect on F26BP,Jurkat and H522 cells [1],reduced
same,inhibition of activity of purified phosphoglucoseisomerase,phosphoglucoseisomerase,not inhibit
same,GI50,LOX IMVI,1.66 µM
same,GI50,OVCAR-5,5.37 µM
same,GI50,NCI-H460,3.47 µM
same,GI50,HOP-92,3.02 µM
same,inhibition of activity of purified PFK-1,purified PFK-1,not inhibit
same,GI50,UO-31,1.62 µM
same,solubility,Solubility,limited solubility
same,GI50,HOP-62,2.34 µM
same,growth of pancreatic adenocarcinomas (BxPC-3),[2],suppressed the growth
same,GI50,MCF7,1.86 µM
same,GI50,SK-MEL-2,6.46 µM
same,GI50,SNB-15,11.2 µM
same,GI50,MDA-MB-231/ATCC,2.04 µM
same,GI50,HCT-15,1.1 µM
same,GI50,M14,3.72 µM
same,GI50,A498,11.8 µM
same,GI50,MDA-MB-468,1.66 µM
same,GI50,NCI-H23,3.16 µM
same,GI50,MALME-3M,3.31 µM
same,GI50,CCRF-CEM,3.8 µM
same,GI50,BT-549,2.75 µM
same,body mass loss,[3],< 10%
same,"end organ toxicity based on blood, urine and histological analyses",[3],no end organ toxicity
same,GI50,MOLT-4,2.24 µM
same,GI50,SR,0.23 µM
same,AUC0-inf,"[4]; IV, C57Bl/6 mice",1804 ng/h/mL
same,Cmax,[4]; [7],3050 ng/mL
same,clearance,[4]; [7],46.2 mL/min/kg
same,half-life,[4]; [7],5.1 h
same,GI50,SK-OV-3,15.1 µM
same,IC50,[5],2.42 µM
same,GI50,HS 578T,20.9 µM
same,GI50,OVCAR-3,3.16 µM
same,GI50,KM12,1.95 µM
same,GI50,SW-620,1.7 µM
same,PFK15-mediated ATP depletion [% control],"Jurkat and H522 cells [6]; 5 mM glucose + 1 mM pyruvate, p value = 0.0017",45.62 ± 1.72%
same,PFK15-mediated ATP depletion [% control],Jurkat and H522 cells [6]; 5 mM glucose alone,5.29 ± 0.85%
same,reversal of ATP depletion by glutamine,"Jurkat and H522 cells [6]; addition of 4 mM glutamine, data not shown",could not be significantly reversed
same,reversal of ATP depletion by lactate,"Jurkat and H522 cells [6]; addition of 10 mM lactate, data not shown",could not be significantly reversed
same,effect on intracellular ATP,"Jurkat and H522 cells [6]; three hours exposure, Jurkat and H522",reduced

# — publication PMC3742633 (Molecular cancer therapeutics, 2013)
